PMC11725097 (Acta Pharmaceutica Sinica. B, 2024)

How the values were obtained:
HepG2 cells [1] = experiment: Ferroptosis rescue, RSL3-treated HepG2 cells; type: cell-based; conditions: HepG2, RSL3 4 μmol/L; JZ-6 20 μmol/L, Fer-1 1 μmol/L, 24 h
Summary of the method: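 HepG2 cells (5×10^3/well) were plated overnight. Cells were pretreated 2 h with RSL3 (4 µmol/L), then given medium, compound (20 µmol/L) or Fer-1 (1 µmol/L) for 24 h. CCK-8 was added for 2–4 h at 37 °C and absorbance read at 450 nm. Viability is expressed as % of medium-treated control. Three independent experiments, mean ± SD.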

RAW264.7 macrophages = experiment: LPS-induced IL-1β and IL-6 release in RAW 264.7 macrophages; type: cell-based, mouse; conditions: RAW 264.7, LPS 1 μg/mL, 20, 100, 500 μmol/L, 24 h
Summary of the method: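 RAW 264.7 cells (2×10^5/well) were plated overnight. Cells were pretreated 1 h with compound or NaHS at 20, 100 or 500 µmol/L, then stimulated with LPS (1 µg/mL) for 24 h. IL-1β and IL-6 in the supernatants were measured by ELISA. Three independent experiments, mean ± SD.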

HepG2 cells [2] = experiment: FFA-induced ROS accumulation in HepG2 cells; type: cell-based; conditions: HepG2, compound 100 μmol/L 8 h before FFA 1 mmol/L 24 h
HepG2 cells [3] = experiment: MDA; type: cell-based; conditions: HepG2, FFA 1 mmol/L, 24 h; JZ-6 20, 100, 500 μmol/L; NaHS and JZ-9 500 μmol/L
Summary of the method: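 HepG2 cells (7×10^5/well, plated overnight) were co-incubated 24 h with FFA (1 mmol/L) alone or plus compound (20, 100 or 500 µmol/L) or NaHS (500 µmol/L). MDA in cell lysates was measured with a kit by fluorescence at Ex/Em 532/553 nm and normalised to cell counts. Three independent experiments, mean ± SD.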

Carboxypeptidase Y (CPY) [4] = molecular target: T1, Carboxypeptidase Y (CPY) (Saccharomyces cerevisiae, UniProt P00729); experiment: Enzyme; type: biochemical; conditions: CPY 60 ng/mL; for H2S release over 6 h: donors 5 μmol/L, DNS-N3 10 μmol/L, TBS pH 7.4, 37 °C
T1 sequence (P00729 112-532): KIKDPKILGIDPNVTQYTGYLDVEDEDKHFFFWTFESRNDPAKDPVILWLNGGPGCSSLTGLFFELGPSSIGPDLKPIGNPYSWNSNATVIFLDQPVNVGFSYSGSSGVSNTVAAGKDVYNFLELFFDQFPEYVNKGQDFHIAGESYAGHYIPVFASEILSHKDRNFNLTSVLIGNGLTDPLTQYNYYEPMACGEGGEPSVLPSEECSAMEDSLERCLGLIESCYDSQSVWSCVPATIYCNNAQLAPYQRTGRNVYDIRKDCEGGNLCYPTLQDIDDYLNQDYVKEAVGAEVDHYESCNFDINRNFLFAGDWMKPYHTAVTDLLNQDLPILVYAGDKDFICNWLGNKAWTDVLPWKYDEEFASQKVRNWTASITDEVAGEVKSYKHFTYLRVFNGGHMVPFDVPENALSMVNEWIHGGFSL
Summary of the method: (§1)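 Donor at 5 µmol/L final and DNS-N3 probe at 10 µmol/L final were incubated at 37 °C in 10 mmol/L TBS, pH 7.4, with 1% acetonitrile and 1% […]. The enzyme was either CPY at 60 ng/mL or pre-activated recombinant human CTSA at 250 ng/mL. Aliquots were mixed 1:1 with ACN and fluorescence read at Ex/Em 325/450 nm, minus control background. k came from a single-exponential fit, with t1/2 = 0.693/k. Triplicates, mean ± SD.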

[5] = molecular target: T2, recombinant human cathepsin A (CTSA) (Homo sapiens, UniProt P10619); experiment: CTSA-catalyzed H2S release, fluorescent probe DNS-N3; type: biochemical; conditions: donors 5 μmol/L, CTSA 250 ng/mL, pH 7.4, 37 °C
T2 sequence (P10619 29-326 limits assumed): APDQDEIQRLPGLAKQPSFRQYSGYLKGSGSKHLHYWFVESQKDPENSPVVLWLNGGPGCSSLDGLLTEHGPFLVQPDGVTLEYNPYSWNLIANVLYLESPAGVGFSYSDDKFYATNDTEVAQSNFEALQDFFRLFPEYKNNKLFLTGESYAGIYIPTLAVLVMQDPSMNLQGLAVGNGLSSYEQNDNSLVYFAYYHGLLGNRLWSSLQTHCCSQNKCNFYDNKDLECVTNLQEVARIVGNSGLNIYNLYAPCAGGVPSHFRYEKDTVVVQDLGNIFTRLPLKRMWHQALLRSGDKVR
T2 sequence (P10619 327-480 limits assumed): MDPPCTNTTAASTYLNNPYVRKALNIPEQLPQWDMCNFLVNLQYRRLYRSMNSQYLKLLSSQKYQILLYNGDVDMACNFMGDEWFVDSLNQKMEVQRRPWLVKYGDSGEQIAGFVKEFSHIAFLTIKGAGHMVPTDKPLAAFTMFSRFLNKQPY
Summary of the method: as §1

[6] = H2S release within tissue homogenates; type: in vitro ADME, Sprague-Dawley rats; conditions: donors 250 μmol/L, rat intestine and liver homogenates, 40 min
HepG2 cells [7] = experiment: Formation of compound 3 in lysosomes of HepG2 cells; type: cell-based; conditions: HepG2, JZ-6 25 μmol/L with BNPP 20 μmol/L or telaprevir 5 μmol/L, 6 h
Summary of the method: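 HepG2 cells were treated 6 h with donor (25 µmol/L) alone, with BNPP (20 µmol/L) or with telaprevir (5 µmol/L). For lysosome isolation, cells were Dounce-homogenised and spun at 1000 × g, then 20,000 × g, and the top band taken from an OptiPrep gradient at 100,000 × g, 1 h. Fractions were lysed in cold 70% methanol and analysed by LC–MS/MS, normalised to BCA protein. Triplicate.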

Carboxypeptidase Y (CPY) [8] = molecular target: T1, Carboxypeptidase Y (CPY); experiment: H2S donor activation by CPY monitored by LC-MS/MS; type: in vitro ADME; conditions: JZ-HND 5 μmol/L, CPY 60 ng/mL
Summary of the method: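 Donor at 5 µmol/L final and DNS-N3 at 10 µmol/L final were incubated with CPY (60 ng/mL) in 10 mmol/L TBS, pH 7.4, with 1% menthol, at 37 °C. Parent loss and formation of products, including DNS-NH2, were quantified by LC–MS/MS against calibration curves. Rate constants came from a single-exponential fit, with t1/2 = 0.693/k. Triplicate runs, mean ± SD.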

[9] = Animal pharmacokinetics, mice livers; type: in vivo, BALB/c mice; conditions: oral JZ-HND 1.0 mmol/kg
Summary of the method: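 Male BALB/c mice, fasted 12 h without water, were gavaged at 1 mmol/kg in 0.5% CMC-Na (3 groups, n = 3 each). Plasma was separated by centrifugation and stored below −40 °C. Liver was taken at 0.5, 4 and 8 h post dose and homogenised 10:1 in PBS containing 70% MeOH. Parent and metabolites were quantified by LC–MS/MS.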

[10] = Detection of H2S and sulfur-containing species in mouse liver; type: in vivo, BALB/c mice; conditions: oral JZ-HND 1.0 mmol/kg
Summary of the method: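 BALB/c mice received an oral dose of 1.0 mmol/kg. Liver was collected before dosing (0 h) and at 0.5 and 4 h, then homogenised 10:1 in 20 mmol/L HPE-IAM in MeOH to trap H2S and sulfur species as S-alkylated derivatives, and stored below −40 °C. Derivatives were quantified by LC–MS/MS against synthesised standards and calibration curves. n = 3, mean ± SD.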

[11] = tested on: human hepatic stellate LX-2 cells; experiment: TGF-β1-induced fibrosis in LX-2 cells, ACTA2 and COL1A1 mRNA; type: cell-based; conditions: LX-2, TGF-β1, 72 h; JZ-HND 25-200 μmol/L, others 200 μmol/L
LX-2 cells = experiment: ROS induced by TGF-β1 in LX-2 cells; type: cell-based, human; conditions: LX-2, TGF-β1 10 ng/mL, compound 100 μmol/L, 24 h
Summary of the method: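 LX-2 cells were grown in high-glucose DMEM with 10% FBS at 37 °C and 5% CO2, then plated at 1×10^5/well overnight. Cells were co-treated 24 h with compound (100 µmol/L) and TGF-β1 (10 ng/mL). They were loaded with DCFH-DA (10 µmol/L) for 30 min and Hoechst 33342 for 10 min at 37 °C, then imaged by fluorescence microscopy in the GFP channel.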

[12] = tested on: CCl4-induced liver injury; experiment: CCl4-induced liver injury model in mice; type: in vivo, BALB/c mice; conditions: 1 mmol/kg oral daily, 4 weeks

## CCOC(=O)c1ccc(NC2CCCCC2)c(N)c1 [ferrostatin-1]
HepG2 cells [1]
  cell viability after RSL3 (ferroptosis rescue): attenuated RSL3-induced cytotoxicity

## [Na+].[SH-] [NaHS]
RAW264.7 macrophages
  IL-1β and IL-6 secretion: modest inhibitory effect
HepG2 cells [2]
  cellular ROS accumulation induced by FFA: strikingly reduced the cellular fluorescence signal
HepG2 cells [3]
  MDA levels (lipid peroxidation): alleviated

## CNC(=O)[C@H](C)NP(=S)(Oc1ccccc1)c1ccccc1 (stereo partly shown) [JZ-12]
Carboxypeptidase Y (CPY) [4]
  H2S release over 6 h: inadequate

## CC(C)OC(=O)[C@H](C)NP(=S)(Oc1ccc(CCN2CCOCC2)cc1)c1ccccc1 (stereo partly shown) [JZ-18]
[5]
  H2S release, rate constant k: 0.2978 h⁻¹
[5]; 10 h
  H2S yield: approximately 37%

## C1COCCN1.COc1ccc(P(=S)(S)N2CCOCC2)cc1 (stereo not shown) [GYY4137, reference compound]
Carboxypeptidase Y (CPY) [4]
  H2S release over 6 h: low amount of H2S
[6]
  H2S release behaviour in homogenates: almost undetectable

## CCC[C@H](NC(=O)[C@@H]1[C@H]2CCC[C@H]2CN1C(=O)[C@@H](NC(=O)[C@@H](NC(=O)c1cnccn1)C1CCCCC1)C(C)(C)C)C(=O)C(=O)NC1CC1 [telaprevir]
HepG2 cells [7]
  effect of inhibitor on lysosomal 3 formed from JZ-6: significant decrease

## Cc1ccc(=O)n(-c2ccc(OP(=S)(N[C@@H](C)C(=O)OC(C)C)c3ccccc3)cc2)c1 (stereo partly drawn) [JZ-HND, isopropyl ((4-(5-methyl-2-oxopyridin-1(2H)-yl)phenoxy) (phenyl)phosphorothioyl)-L-alaninate]
Carboxypeptidase Y (CPY) [4]; JZ-HND 5 μmol/L, pH 7.4, 37 °C
  generation of H2S, rate constant k: 0.3748 h⁻¹
Carboxypeptidase Y (CPY) [8]
  generation of 3, rate constant k: 0.3133 h⁻¹
  generation of HND, rate constant k: 1.090 h⁻¹
Carboxypeptidase Y (CPY) [8]; TBS pH 7.4, 37 °C
  degradation of donor, rate constant k: 1.085 h⁻¹
[6]
  H2S release behaviour in homogenates: biphasic and lasted longer
[9]
  Cmax (liver): 15 µM
  time of maximum intrahepatic concentration: half an hour
[9]; 8 h
  detection in the liver after 8 h of administration: not detected
[10]
  levels of HSSH and CysSH in liver: no significant change
[10]; 0.5 h
  levels of GSH, GSSH and CysSSH in liver: significant increases
[10]; 0.5 h vs pre-dose (0 h)
  H2S level in liver tissue: significant increase compared to the pre-dose level
[11]
  mRNA expression of ACTA2 and COL1A1: dose-dependently inhibited
LX-2 cells
  ROS levels induced by TGF-β1: significantly inhibited
RAW264.7 macrophages
  IL-1β and IL-6 secretion: significant inhibition
[12]
  collagen fiber accumulation (Masson's trichrome): significantly slowed collagen fiber accumulation
  hepatic ballooning and inflammatory cell infiltration (H&E): significantly reduced
  hepatic expression of oxidative stress genes (Gpx1, Sod1, Sod2, Cat): rebounded
  hepatic tissue GPX activity: significant increase
  liver gene levels of fibrotic markers (Tgfb1, Col1a1, Col3a1, Acta2): reversals of the increased gene levels
  liver mRNA levels of Nfkb1, Il1b and Tnfa: strongly suppressed
  serum ALT and AST levels: consistently lower
[12]; vs control and HND groups
  serum SOD activity: significantly lower

## Cc1ccc(=O)n(-c2ccc(OP(=O)(N[C@@H](C)C(=O)OC(C)C)c3ccccc3)cc2)c1 (stereo partly shown) [JZ-17]
[11]
  mRNA expression of ACTA2 and COL1A1: did not inhibit the expression of pro-fibrotic genes as much as JZ-HND

## O=[N+]([O-])c1ccc(OP(=O)(O)Oc2ccc([N+](=O)[O-])cc2)cc1 [BNPP, bis(p-nitrophenyl) phosphate]
HepG2 cells [7]
  effect of inhibitor on lysosomal 3 formed from JZ-6: increase in lysosomal 3
